The values below come from ChEMBL document CHEMBL2016482, “Synthesis and inhibitory effect of piperine derivates on monoamine oxidase” (Bioorg Med Chem Lett, 2012).

In data set [1] the target is T1, Amine oxidase [flavin-containing] A (Rattus norvegicus, UniProt P21396).
T1 sequence (P21396 whole entry): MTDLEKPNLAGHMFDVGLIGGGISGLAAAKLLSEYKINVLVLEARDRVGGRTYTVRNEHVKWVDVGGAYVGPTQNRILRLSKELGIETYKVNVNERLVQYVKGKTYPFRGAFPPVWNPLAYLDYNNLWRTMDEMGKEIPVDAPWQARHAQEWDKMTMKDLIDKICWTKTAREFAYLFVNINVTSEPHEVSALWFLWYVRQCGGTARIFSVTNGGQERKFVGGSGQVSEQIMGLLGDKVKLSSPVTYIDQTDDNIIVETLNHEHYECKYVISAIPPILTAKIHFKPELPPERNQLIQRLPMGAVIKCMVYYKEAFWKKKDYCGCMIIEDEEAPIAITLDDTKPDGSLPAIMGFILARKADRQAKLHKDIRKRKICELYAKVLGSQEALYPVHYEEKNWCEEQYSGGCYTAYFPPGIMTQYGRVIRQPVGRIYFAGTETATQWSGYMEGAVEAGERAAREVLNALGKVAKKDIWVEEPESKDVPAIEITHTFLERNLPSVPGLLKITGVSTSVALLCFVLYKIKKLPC
Description: Inhibition of MAO-A in Sprague-Dawley rat brain homogenate using kynuramine as substrate preincubated for 10 mins measured by fluorimetric assay. It counts as tissue-based. An outline of the steps:
(§1)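 Rat brain homogenate was the enzyme source, with protein measured by Bradford against a BSA standard. Fluorometric MAO assay used kynuramine substrate in the presence of isoform-specific inhibitors. Test inhibitor was preincubated with homogenate for 10 min. IC50 came from plots of % residual activity relative to enzyme treated identically without inhibitor.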

Data set [2] deals with T2, Amine oxidase [flavin-containing] B (Rattus norvegicus, UniProt P19643).
T2 sequence (P19643 whole entry): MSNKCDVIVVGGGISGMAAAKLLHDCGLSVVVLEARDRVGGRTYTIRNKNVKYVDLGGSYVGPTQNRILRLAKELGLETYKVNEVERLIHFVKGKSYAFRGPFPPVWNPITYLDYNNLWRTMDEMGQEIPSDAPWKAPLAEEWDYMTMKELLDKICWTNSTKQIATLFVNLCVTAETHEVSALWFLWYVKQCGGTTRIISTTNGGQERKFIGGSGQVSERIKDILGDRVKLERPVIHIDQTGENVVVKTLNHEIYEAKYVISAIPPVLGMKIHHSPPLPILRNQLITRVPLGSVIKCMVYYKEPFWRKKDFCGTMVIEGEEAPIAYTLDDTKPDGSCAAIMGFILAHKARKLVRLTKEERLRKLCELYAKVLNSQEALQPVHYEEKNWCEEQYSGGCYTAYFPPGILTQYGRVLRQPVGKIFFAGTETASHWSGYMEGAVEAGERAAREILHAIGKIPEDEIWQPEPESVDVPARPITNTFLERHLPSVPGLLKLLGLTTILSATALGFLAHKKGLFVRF
Kind of data set: Inhibition of MAO-B in Sprague-Dawley rat brain homogenate using kynuramine as substrate preincubated for 10 mins measured by fluorimetric assay. It counts as tissue-based. An outline of the steps:
as §1

For the next data set, the species on record is Rattus norvegicus. Description: Selectivity ratio of IC50 for Sprague-Dawley rat MAO-A to IC50 for Sprague-Dawley rat MAO-B.
Data set [3] concerns the target T1, Amine oxidase [flavin-containing] A. Kind of data set: Competitive inhibition of MAO-A in Sprague-Dawley rat brain homogenate by Lineweaver-Burk plot analysis. It counts as tissue-based. The essentials:
(§2)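 Kinetic mode of the same homogenate kynuramine fluorometric assay. Reciprocal MAO activity was plotted against reciprocal kynuramine concentration (Lineweaver–Burk), each at three inhibitor levels including zero, run separately for MAO-A and MAO-B.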

In data set [4] the target is T2, Amine oxidase [flavin-containing] B. Kind of data set: Competitive inhibition of MAO-B in Sprague-Dawley rat brain homogenate by Lineweaver-Burk plot analysis. It is filed as tissue-based. The essentials: as §2

Turning to `O=C(/C=C/C=C/c1ccc(O)c(O)c1)N1CCCCC1`, the concentration for half-maximal inhibition (IC50) is 800 nM in data set [1] and 1570 nM in data set [2]. Further, the Ratio IC50 in the data set listed under Rattus norvegicus was found to be 0.51.
Taken in the same sequence, the figures for `O=C(/C=C/C=C/c1ccc2c(c1)OCO2)N1CCCCC1` [PIPERINE] were 404 nM, 260 nM and 1.55.
In the case of `CCCNC(=O)/C=C/C=C/c1ccc2c(c1)OCO2`, the “inhibition (INH)” value in data set [3] and in data set [4] was “Active” each time. For the same molecule, the IC50 stood at 3660 nM in data set [1] and 45 nM in data set [2]. Besides, the Ratio IC50 in the data set listed under Rattus norvegicus is 81.5.
As to `CCOC(=O)CCCCc1ccc2c(c1)OCO2`, the IC50 in data set [1] is 5570 nM; in data set [2], 1230 nM. In the data set filed under Rattus norvegicus, the Ratio IC50 came out at 4.53.
Taken in the same sequence, the figures for `O=C(O)/C=C/C=C/c1ccc2c(c1)OCO2` [PIPERIC ACID] were 18300 nM, 13600 nM and 1.35.
Regarding `CCCNC(=O)CCCCc1ccc2c(c1)OCO2`, the IC50 in data set [1] and in data set [2] was more than 100000 nM in each case.
`C(/C=C/c1ccc2c(c1)OCO2)=C\CN1CCCCC1`: the IC50 in data set [1] and in data set [2] was more than 100000 nM in each case.
Consider `CCN(CC)C(=O)CCCCc1ccc2c(c1)OCO2`, for which the IC50 in data set [1] was determined as 5210 nM; in data set [2] it was 1750 nM. Also, the Ratio IC50 in the data set filed under Rattus norvegicus stood at 2.98.
As for `O=C(C1C=CC(c2ccc3c(c2)OCO3)C(/C=C/c2ccc3c(c2)OCO3)C1C(=O)N1CCCCC1)N1CCCCC1` (stereo not drawn), the IC50 in data set [1] and in data set [2] was more than 100000 nM each time.
`CCOC(=O)/C=C/C=C/c1ccc2c(c1)OCO2`: the half-maximal inhibitory concentration (IC50) was found to be 7550 nM in data set [1] and 330 nM in data set [2]. In addition, in the data set listed under Rattus norvegicus, the Ratio IC50 was determined as 22.8.
With `CCCCNC(=O)/C=C/C=C/c1ccc2c(c1)OCO2`, the results for the IC50 in data set [1] and in data set [2] were more than 100000 nM and 330 nM, respectively.
With `O=C(CCCCc1ccc2c(c1)OCO2)N1CCCCC1` [TETRAHYDROPIPERINE], the IC50 is more than 100000 nM in data set [1] and 1970 nM in data set [2].
Turning to `CN1CCN(C(=O)/C=C/C=C/c2ccc3c(c2)OCO3)CC1`, the IC50 in data set [1] stood at 2040 nM; in data set [2], 960 nM. The Ratio IC50 in the data set listed under Rattus norvegicus came to 2.12.
For `COC(=O)CCCCc1ccc2c(c1)OCO2` the same measures were 3170 nM, 1800 nM and 1.76.
Consider `COC(=O)/C=C/C=C/c1ccc2c(c1)OCO2` [METHYL PIPERATE], for which the IC50 turned out to be 2740 nM in data set [1] and 230 nM in data set [2]. Besides, the Ratio IC50 in the data set listed under Rattus norvegicus is 11.9.
For `CC(=O)Oc1ccc(/C=C/C=C/C(=O)N2CCCCC2)cc1OC(C)=O` the same measures were 1280 nM, 750 nM and 1.71.
Taken in the same sequence, the figures for `CCCCNC(=O)CCCCc1ccc2c(c1)OCO2` were 16100 nM, 3500 nM and 4.59.
`CN1CCN(C(=O)CCCCc2ccc3c(c2)OCO3)CC1`: the IC50 in data set [1] and in data set [2] was more than 100000 nM in each case.
For the molecule `CCN(CC)C(=O)/C=C/C=C/c1ccc2c(c1)OCO2`, the IC50 in data set [1] is 3820 nM; in data set [2], 78 nM. For the same molecule, in the data set filed under Rattus norvegicus, the Ratio IC50 was 49.
